core dimer inh = inhibitors of HCV core protein dimerization, primary screen, biochemical, TR-FRET, high-throughput | TR-FRET GST/Flag-core106 dimerization, 1536-well | inhibition, % at 5 µM | 0.33% of 300,000 active;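 active = inhibition above the mean of all tested compounds plus 3 SD, set per screening campaign, cut at about 45% in these data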
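System – GST-tagged and Flag-tagged HCV core protein residues 1-106 · Repeats – one well for each compound · Technique – TR-FRET 671 and 617 nm emission · Doses – one concentration, 5 µM, in 0.5% DMSO · Times – 4 h, 22.5 °C incubation · Also added – Eu donor and XL665 acceptor anti-tag antibodies · Measure – percent inhibition of core106 dimerization signal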
NS3 helicase inh = inhibitors of HCV NS3 helicase, primary screen, biochemical, Cy5 molecular beacon fluorescence. Hepatitis C virus NS3 helicase. 0.56% of 290,000 active. inhibition, % at 10.9 µM. NS3 helicase DNA unwinding;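 active = inhibition above the mean of all tested compounds plus 3 SD, set per campaign, cut at about 35% in these data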;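 note: 0% = DMSO wells and 100% = thioflavine S control wells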
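Measured by: Cy5 fluorescence, 0 and 60 min reads / Assay system: NS3 helicase fragment of HCV / Control set: low DMSO, high thioflavine S at 110 µM / Times: 1 h reaction at 25 °C, ATP-initiated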
TbMetRS inhib = T. brucei MetRS inhibitors, primary screen, biochemical, luminescence | inhibition, % at 11.9 µM | purified T. brucei MetRS, ATP depletion, Kinase-Glo luminescence | AID 624268, 2012 | 0.4% of 360,000 active;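 active = inhibition above a per-plate cutoff of the control wells' mean inhibition plus 3 SD, cut at about 5.5% in these data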;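 note: 0% = DMSO wells median and 100% = median of wells with control inhibitor compound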
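assay system = parasite MetRS enzyme | timing = 15 min preincubation, 2 h reaction, all 25 °C | evaluation = percent inhibition relative to median high and low control wells | medium = HEPES buffer containing pyrophosphatase, BSA, spermine, DTT | compound = single dose, 11.9 µM final nominal, 0.9% final DMSO | detection = Kinase-Glo luminescence, ATP depletion format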
Lipid droplet = inhibitors of hepatocyte lipid droplet formation, primary screen, imaging, high-throughput imaging, BODIPY stain; inhibition, % at 6.5 µM; AID 1656, 2009; AML12 mouse hepatocytes, oleate lipid droplets; 0.4% of 240,000 active;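 active = lipid droplet intensity inhibited by at least 50%, with more than 500 cells counted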
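Material – AML12 mouse liver cells · Also added – oleate loading, 100 µM · Compound dosing – 6.5 µM single-point dosing · Times – overnight treatment with compound plus oleate · Measured by – fluorescence imaging, 20x objective, two fields per well · Read-out – percent inhibition of filter-corrected integrated lipid droplet intensity per well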
An asterisk follows results filed as active; · = no result given. Shown are actives, neighbours in structure and some others; about 1.3% of the full set was active somewhere.

SMILES | core dimer inh | NS3 helicase inh | TbMetRS inhib | Lipid droplet
Nc1cccc(C2=Nc3cccc4cccc(c34)N2)c1 | 72* | 12 | 0 | -19
O=S(=O)(c1ccc2nc(-c3ccco3)c(-c3ccco3)nc2c1)N1CCOCC1 | 59* | 33 | 1 | ·
c1ccc(OCc2nnc3n2CCCCC3)cc1 | -1 | -1 | -1 | 2
O=C(Nc1cccc(S(=O)(=O)N2CCOCC2)c1)c1c2c(nc3ccccc13)CCC2 | 74* | 10 | -1 | -10
c1cnc2ccc(-n3ccnc3)cc2c1 | · | · | -1 | ·
Cc1ccc(S(=O)(=O)NNC(=O)c2cc3cc4ccccc4nc3s2)cc1 | 7 | 23 | 8.3* | ·
CCOC(=O)C1=CCC(c2cc3ccc(OC)cc3n2C(=O)OC(C)(C)C)NC1 (stereo not drawn) | · | · | -1 | ·
COc1ccc(NC(=O)CN(C)C(=O)c2cc(-c3ccco3)nc3ccccc23)cc1 | 61* | · | 0 | ·
CCN1C(=O)C(CC(=O)Nc2ccc(OC)cc2)N(CCN2CCOCC2)C1=S (stereo not drawn) | -7 | -4 | -1 | 10
Cc1ccc(NCC(=O)N/N=C\c2ccc([N+](=O)[O-])o2)cc1 | -2 | 15 | -1 | ·
COc1ccc(-c2nn(-c3ccccc3)cc2/C=C(/C#N)C(N)=O)cc1[N+](=O)[O-] | 47* | 4 | 0 | 48
O=C1/C(=C/c2ccco2)CCc2ccccc21 | 3 | 33 | -1 | 28
C/C(=N\Nc1nc2ccccc2s1)c1cccs1 | -23 | -6 | 0 | 6
CCC(c1nc2ccccc2[nH]1)n1c(=O)c(-c2cccnc2)nc2ccccc21 (stereo not drawn) | · | · | -1 | ·
CN1CCN(c2cc(N3CCN(C(=O)c4ccco4)CC3)c3c4c(onc24)-c2ccccc2C3=O)CC1 | -28 | -19 | 0 | 0
CC(=O)Nc1ccc(NC(=O)C(C)Sc2nnc(C3CC3)n2-c2ccccc2)cc1 (stereo not drawn) | · | · | 0 | ·
CCOC(=O)c1ccc(NC(=O)COc2ccc(-n3cnnn3)cc2)cc1 | 58* | -3 | 0 | 2
COc1ccc(OC)c(S(=O)(=O)CC(=O)c2cc3ccc(OC)cc3oc2=O)c1 | 62* | 27 | 0 | 29
Cc1ccc(-n2nc(C(=O)NCc3ccco3)c3c4ccccc4n(C)c3c2=O)cc1 | 47* | -1 | 0 | -18
O=C(COC(=O)c1cccc(S(=O)(=O)N2CCc3ccccc3C2)c1)NCc1ccco1 | 51* | 11 | 0 | -4
Cc1ccc2nc3c(cc(C(=O)NCc4ccco4)c(=N)n3Cc3ccco3)c(=O)n2c1 | 70* | 12 | 0 | -4
CN(C)c1ncc(C2=C(Cl)C(=O)C(N3CCCC3)=C(Cl)C2=O)s1 | 84* | 30 | -1 | ·
O=C(NCc1ccco1)c1ccc(S(=O)(=O)N2CCOCC2)cc1 | 48* | 21 | 0 | ·
COC(=O)c1ccc2c(=O)[nH]c(CN3c4ccccc4CC3C)nc2c1 (stereo not drawn) | 25 | 1 | 0 | ·
O=C(Nc1ccc(N2CCN(c3ccc(O)cc3)CC2)cc1)Oc1ccccc1 | 59* | -12 | 1 | 2
SMILES | core dimer inh | NS3 helicase inh | TbMetRS inhib | Lipid droplet
Cc1cccc(N2CCN(C(=O)CSc3ccsc3[N+](=O)[O-])CC2C)c1 (stereo not drawn) | 57* | -3 | 0 | -5
C=CCSc1n[nH]c(-c2ccccc2)n1 | -10 | 4 | -1 | 1
Cc1ccc2c(CC(=O)OCc3cc(=O)n4c(n3)sc3ccccc34)coc2c1 | 90* | 6 | -1 | ·
COC(=O)C[C@@H]1CC[C@@H](NS(=O)(=O)c2ccccc2OC)[C@@H](CO)O1 | · | · | -1 | ·
COc1ccc(NC(=O)NCCCCc2ccccc2)cc1 | · | 13 | 0 | -20
CCC1CCCCN1c1ccc([N+](=O)[O-])cc1/C=N/NC(=O)Cn1c2ccccc2c(=O)c2ccccc21 (stereo not drawn) | 47* | 0 | 0 | 4
COc1ccc2c(c1)c(CC(=O)Nc1cc(C)ccc1C)c(C)n2C(=O)c1ccc(Cl)cc1 | 10 | 2 | 0 | 68*
CC1(NC(=O)Cc2c(Cl)cccc2Cl)CCS(=O)(=O)C1 (stereo not drawn) | · | · | 0 | ·
CC(C)CCOc1cccc(OCC(=O)Nc2ccncc2)c1 | -2 | -10 | 0 | -33

Screens deposited in PubChem BioAssay by several laboratories.
